Assay results: article PMC13094344 (ACS chemical neuroscience, 2017)

Assays:
[1] = target: T1, hCB1R (Homo sapiens, UniProt P21554); assay: Arrestin2 recruitment to hCB1R-GFP2 by BRET2; format: cell-based; details: for Arrestin2 recruitment by the compound alone: 1 nM – 10 μM, HEK293A or Neuro2a cells; for Log(αβ) / α (affinity modulation) / β (efficacy modulation) / τB (modulator efficacy): BRETEff, HEK293A, ± SD; for Log(αβ) / α (affinity modulation) / β (efficacy modulation): CP55,940 as agonist; for τB (modulator efficacy): fraction of the efficacy of CP55,940
T1 sequence (P21554 whole entry): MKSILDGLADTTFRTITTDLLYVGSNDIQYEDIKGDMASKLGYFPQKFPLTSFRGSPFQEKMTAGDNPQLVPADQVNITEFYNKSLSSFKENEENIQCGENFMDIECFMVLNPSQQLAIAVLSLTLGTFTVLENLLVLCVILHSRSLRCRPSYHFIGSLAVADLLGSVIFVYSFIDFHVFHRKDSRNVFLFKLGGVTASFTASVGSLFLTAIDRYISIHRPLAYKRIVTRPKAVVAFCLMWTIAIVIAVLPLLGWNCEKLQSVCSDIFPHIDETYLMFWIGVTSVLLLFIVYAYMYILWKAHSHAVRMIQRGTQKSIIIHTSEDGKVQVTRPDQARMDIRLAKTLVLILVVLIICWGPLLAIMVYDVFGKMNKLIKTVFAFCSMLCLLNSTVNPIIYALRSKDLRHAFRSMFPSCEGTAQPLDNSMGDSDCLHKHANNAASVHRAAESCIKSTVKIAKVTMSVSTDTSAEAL

[2] = target: T1, hCB1R; assay: cAMP luciferase reporter assay in HEK-CRE cells transfected with hCB1R-GFP2; format: cell-based; details: for Log(αβ) / α (affinity modulation) / β (efficacy modulation): CP55,940 as agonist, ± SD; for τB (modulator efficacy): fraction of the efficacy of CP55,940, ± SD
[3] = target: T1, hCB1R; assay: ERK1/2 phosphorylation, In-cell western; format: cell-based; details: 1 nM – 10 μM; HEK293A and Neuro2a cells
[4] = target: T1, hCB1R; assay: PLCβ3 phosphorylation, In-cell western; format: cell-based; details: 1 nM – 10 μM; HEK293A and Neuro2a cells
[5] = test system: hCB1R; assay: Induced signaling bias, cAMP inhibition versus arrestin2 recruitment, ΔLog; format: cell-based, human; details: CP55,940, 95% CI; for ΔLog(αβ): cAMP versus arrestin2 (BRET2); for Induced Bias: toward inhibition of cAMP production over arrestin2 recruitment
Outline: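 Arrestin2 arm: HEK293A cells were transfected with hCB1R-GFP2 and arrestin2-Rluc. Cells were suspended in BRET buffer 48 h later and read by BRET2 (coelenterazine 400a 50 μM; emissions 405/510 nm). cAMP arm: HEK-CRE cells carried hCB1R-GFP2 and were read by luciferase reporter in 10 µM forskolin. CP55,940 1 nM–10 µM ± test compound 1 nM–10 µM, 0.1% DMSO. Data were fit to an allosteric binding plus Black-Leff operational model, with four independent estimates.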

[6] = target: T1, hCB1R; assay: [3H]CP55,940 binding to CHO-hCB1R membranes; details: 10 μM
[7] = target: T2, CB1R (Mus musculus, UniProt P47746); assay: Electrically-evoked contractions of mouse isolated vas deferens
T2 sequence (P47746 whole entry): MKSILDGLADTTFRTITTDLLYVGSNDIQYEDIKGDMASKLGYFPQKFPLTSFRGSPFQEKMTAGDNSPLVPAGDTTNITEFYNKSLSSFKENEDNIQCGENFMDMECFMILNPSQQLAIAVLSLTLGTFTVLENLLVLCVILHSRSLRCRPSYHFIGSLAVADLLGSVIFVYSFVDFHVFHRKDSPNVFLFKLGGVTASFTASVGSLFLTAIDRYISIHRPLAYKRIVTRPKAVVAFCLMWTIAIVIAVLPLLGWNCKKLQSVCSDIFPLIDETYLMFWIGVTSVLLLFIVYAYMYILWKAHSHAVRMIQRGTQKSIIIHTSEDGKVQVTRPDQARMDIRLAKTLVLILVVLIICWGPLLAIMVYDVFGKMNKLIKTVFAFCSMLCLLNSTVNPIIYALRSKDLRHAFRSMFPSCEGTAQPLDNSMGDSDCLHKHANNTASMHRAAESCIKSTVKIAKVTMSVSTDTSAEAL

[8] = target: hCB2R (Homo sapiens, UniProt P34972); assay: [3H]CP55,940 binding to CHO-hCB2R membranes; details: data not shown
Chain of hCB2R (P34972 whole entry): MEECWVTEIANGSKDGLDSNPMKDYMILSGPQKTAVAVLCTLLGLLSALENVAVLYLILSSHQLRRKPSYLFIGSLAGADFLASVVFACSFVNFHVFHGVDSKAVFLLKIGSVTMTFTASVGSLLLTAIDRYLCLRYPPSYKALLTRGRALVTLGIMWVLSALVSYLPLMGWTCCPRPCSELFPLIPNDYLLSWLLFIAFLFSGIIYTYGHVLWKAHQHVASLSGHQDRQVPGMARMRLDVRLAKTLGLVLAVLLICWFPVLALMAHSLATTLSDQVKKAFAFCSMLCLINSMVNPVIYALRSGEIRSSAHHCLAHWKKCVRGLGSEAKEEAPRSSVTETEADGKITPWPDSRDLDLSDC
Outline: (§1)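 Filtration displacement assay with 0.7 nM [3H]CP55,940 in 50 mM Tris-HCl/50 mM Tris-base, 0.1% BSA, pH 7.4, run 60 min at 37 °C. Membranes were from CHO cells stably expressing hCB2R (50 µg protein) or from mouse whole brain. Test compound was added from 10 mM DMSO stock (0.1% DMSO final). Nonspecific binding used 1 µM unlabelled CP55,940; radioactivity was counted by liquid scintillation.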

[9] = target: T2, CB1R; assay: [3H]CP55,940 binding to mouse brain membranes; details: 1 nM – 10 μM
Outline: as §1

| SMILES | Arrestin2 recruitment by the compound alone [1] | Log(αβ) [1] | α (affinity modulation) [1] | β (efficacy modulation) [1] | τB (modulator efficacy) [1] | Log(αβ) [2] | α (affinity modulation) [2] | β (efficacy modulation) [2] | τB (modulator efficacy) [2] | ERK phosphorylation by the compound alone [3] | PLCβ3 phosphorylation by the compound alone [4] | ΔLog(αβ) [5] | Effect on [3H]CP55,940 binding [6] | Induced Bias [5] | Effect by itself on electrically-evoked contractions ([7]; 1 nM up to 10 μM, n=6, data not shown) | Effect on AEA-induced inhibition of electrically-evoked contractions ([7]; 1 μM modulator, AEA 10 and 100 nM) | Increase of [3H]CP55,940 binding to hCB2R ([8]; 10 μM) [%] | Effect on [3H]CP55,940 binding to hCB2R ([8]; up to 1 μM) | Effect on [3H]CP55,940 binding to mouse brain membranes [9] |
| --- | --- | --- | --- | --- | --- | --- | --- | --- | --- | --- | --- | --- | --- | --- | --- | --- | --- | --- | --- |
| O=[N+]([O-])C[C@@H](c1ccccc1)c1c(-c2ccccc2)[nH]c2ccccc12 [GAT229] | no effect | 0.97 ± 0.14 | 4.25 ± 1.5 | 2.3 ± 0.38 | 0 | 1.3 ± 0.35 | 2.25 ± 1.26 | 10.75 ± 4.43 | 0 | without effect | without effect | 0.34 (0.14 – 0.54) |  |  |  |  |  |  |  |
| O=[N+]([O-])C[C@H](c1ccccc1)c1c(-c2ccccc2)[nH]c2ccccc12 [GAT228] | increased arrestin2 recruitment in a concentration-dependent manner | 0.21 ± 0.10 | 2.5 ± 0.58 | 0.68 ± 0.09 | 0.19 ± 0.04 | −0.06 ± 0.36 | 1.08 ± 0.34 | 0.95 ± 0.5 | 0.15 ± 0.06 | increased | increased | −0.27 (−0.40 – −0.09) | weak PAM effect | 0.54 (0.35 – 0.81) |  |  |  |  |  |
| O=[N+]([O-])CC(c1ccccc1)c1c(-c2ccccc2)[nH]c2ccccc12 (centres unmarked) [GAT211] | increased arrestin2 recruitment in a concentration-dependent manner | 1.35 ± 0.04 | 24 ± 2.83 | 0.95 ± 0.06 | 0.15 ± 0.03 | 1.37 ± 0.06 | 21 ± 2 | 1.13 ± 0.19 | 0.19 ± 0.08 | increased | increased | 0.01 (−0.18 – 0.21) |  | n.s | no statistically significant effect | potentiated | 29 | no effect | enhanced |
